Two compounds from ChEMBL document CHEMBL1145502, “Roxithromycin favorably modifies the initial phase of resistance against infection with macrolide-resistant Streptococcus pneumoniae in a murine pneumonia model” (Antimicrob Agents Chemother, 2007) can be followed below.

Converted amounts (≈) assume the structure as drawn. The source made the active and inactive calls. The rule behind the calls is not given here.

Assay [1] deals with Streptococcus pneumoniae. Put plainly: Antimicrobial activity against Streptococcus pneumoniae NMU112 infected in po dosed CBA/J mouse assessed as delaying in development of bacteremia […]. Format: functional, organism-based.
Assay [2] concerns Streptococcus pneumoniae. Description: Inhibition of pneumococcal surface protein A production in Streptococcus pneumoniae NMU112 lysates at 5 ug/mL after 12 hrs by Western blot relative to control. The class given is functional, organism-based. The gist of the method:
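Strain NMU112 (5 × 10⁷ CFU/ml in THY) cultured 12 h at 37°C with drug. Sonicated whole-cell lysates run on SDS-PAGE and Western blotted; bands measured by densitometry as % of drug-free culture. Two cultures per dose, three experiments (n = 5–6).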
On the technique in general: Immunoblotting shows a protein as a band on a membrane.

Assay [3] relates to Streptococcus pneumoniae. Put plainly: Antimicrobial activity against drug-resistant Streptococcus pneumoniae NMU112 infected CBA/J mouse assessed as median survival time at 10 mg/kg, po relative to control. The class given is functional. Put shortly: (§1)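 Male CBA/J mice, 3-4 weeks old, 28-30 g. Macrolide given by oral gavage in saline for 3 days; RXM, ERY and CLR twice daily at 12-h intervals, AZM once daily. Saline controls. 24 h after the last dose, mice were infected intratracheally with 5 × 10⁴ CFU NMU112 (erm(B)/mef(A)). Kaplan-Meier survival and median survival time, log rank test; 10 mice per group per experiment.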

For assay [4], the system named is Streptococcus pneumoniae. Put plainly: Antimicrobial activity against Streptococcus pneumoniae NMU605. The class given is functional. Put shortly:
(§2)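 Broth microdilution MIC (NCCLS method) in Mueller-Hinton broth with 3% lysed horse blood; clinical isolates NMU605 (serotype 3) and NMUP45 (serotype 4).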

In assay [5] the test system is Streptococcus pneumoniae. Description: Reduction of pneumolysin production in Streptococcus pneumoniae NMU112 lysates at 5 ug/mL after 12 hrs by Western blot relative to control. The class given is functional, organism-based. The gist of the method: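 NMU112 at 5 × 10⁷ CFU/ml in THY cultured with macrolide at 37°C for 12 h, then whole-cell sonicated lysates run on SDS-PAGE and immunoblotted for pneumolysin. Band densitometry as mean % of drug-free culture; two cultures per dose per experiment, three experiments.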

For assay [6], the system named is Streptococcus pneumoniae. Put plainly: Antimicrobial activity against drug-resistant Streptococcus pneumoniae NMU112 infected CBA/J mouse assessed as median survival time at 5 mg/kg, po relative to control. The class given is functional. Put shortly: as §1
Assay [7] has as its system Streptococcus pneumoniae. Description: Antimicrobial activity against Streptococcus pneumoniae NMU112. Format: functional. Put shortly: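 Broth microdilution MIC per NCCLS in Mueller-Hinton broth with 3% lysed horse blood.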
For assay [8], the system named is Streptococcus pneumoniae. Put plainly: Antimicrobial activity against Streptococcus pneumoniae NMUP45. Format: functional. The gist of the method:
as §2

What is called MIC is the lowest concentration that inhibits growth of the organism. With `CC[C@H]1OC(=O)[C@H](C)[C@@H](O[C@H]2C[C@@](C)(OC)[C@@H](O)[C@H](C)O2)[C@H](C)[C@@H](O[C@@H]2O[C@H](C)C[C@H](N(C)C)[C@H]2O)[C@](C)(O)C[C@@H](C)CN(C)[C@H](C)[C@@H](O)[C@]1(C)O` [AZITHROMYCIN], the result with Streptococcus pneumoniae [1], in the assay on Streptococcus pneumoniae [2] and in the assay on Streptococcus pneumoniae [5] was Active. The MST in the assay on Streptococcus pneumoniae [3] is 7.33 days; with Streptococcus pneumoniae [6], 5.84 days. For the same compound, the MIC against Streptococcus pneumoniae [4] is 0.125 µg/mL (≈ 0.167 µM); against Streptococcus pneumoniae [7] it was at least 256 µg/mL.

As to `CC[C@H]1OC(=O)[C@H](C)[C@@H](O[C@H]2C[C@@](C)(OC)[C@@H](O)[C@H](C)O2)[C@H](C)[C@@H](O[C@@H]2O[C@H](C)C[C@H](N(C)C)[C@H]2O)[C@](C)(OC)C[C@@H](C)C(=O)[C@H](C)[C@@H](O)[C@]1(C)O` [CLARITHROMYCIN], the outcome in the assay on Streptococcus pneumoniae [1], with Streptococcus pneumoniae [2] and in the assay with Streptococcus pneumoniae [5] was Active. In addition, the MST amounted to 8.45 days with Streptococcus pneumoniae [3] and 6.82 days in the assay with Streptococcus pneumoniae [6]. In addition, the MIC in the assay with Streptococcus pneumoniae [4] is 0.03 µg/mL (≈ 0.0401 µM); against Streptococcus pneumoniae [7] it was at least 256 µg/mL; against Streptococcus pneumoniae [8], 2 µg/mL (≈ 2.67 µM).
